# Reference: ChEMBL document CHEMBL3399974, “Discovery and SAR of novel series of imidazopyrimidinones and dihydroimidazopyrimidinones as positive allosteric modulators of the metabotropic glutamate receptor 5 (mGlu5)” (Bioorg Med Chem Lett, 2015)
# pEC50, pIC50: −log10 of the molar value.
# What was measured:
# [1] = target: Metabotropic glutamate receptor 5 (Rattus norvegicus) (UniProt P31424); assay: Positive allosteric modulation at rat mGluR5 expressed in HEK293 cells assessed as amplitude of response at 30 uM by calcium mobilization assay relative to glutamate; format: functional, cell-based
# Sequence of Metabotropic glutamate receptor 5 (Rattus norvegicus) (P31424 21-1203 limits assumed): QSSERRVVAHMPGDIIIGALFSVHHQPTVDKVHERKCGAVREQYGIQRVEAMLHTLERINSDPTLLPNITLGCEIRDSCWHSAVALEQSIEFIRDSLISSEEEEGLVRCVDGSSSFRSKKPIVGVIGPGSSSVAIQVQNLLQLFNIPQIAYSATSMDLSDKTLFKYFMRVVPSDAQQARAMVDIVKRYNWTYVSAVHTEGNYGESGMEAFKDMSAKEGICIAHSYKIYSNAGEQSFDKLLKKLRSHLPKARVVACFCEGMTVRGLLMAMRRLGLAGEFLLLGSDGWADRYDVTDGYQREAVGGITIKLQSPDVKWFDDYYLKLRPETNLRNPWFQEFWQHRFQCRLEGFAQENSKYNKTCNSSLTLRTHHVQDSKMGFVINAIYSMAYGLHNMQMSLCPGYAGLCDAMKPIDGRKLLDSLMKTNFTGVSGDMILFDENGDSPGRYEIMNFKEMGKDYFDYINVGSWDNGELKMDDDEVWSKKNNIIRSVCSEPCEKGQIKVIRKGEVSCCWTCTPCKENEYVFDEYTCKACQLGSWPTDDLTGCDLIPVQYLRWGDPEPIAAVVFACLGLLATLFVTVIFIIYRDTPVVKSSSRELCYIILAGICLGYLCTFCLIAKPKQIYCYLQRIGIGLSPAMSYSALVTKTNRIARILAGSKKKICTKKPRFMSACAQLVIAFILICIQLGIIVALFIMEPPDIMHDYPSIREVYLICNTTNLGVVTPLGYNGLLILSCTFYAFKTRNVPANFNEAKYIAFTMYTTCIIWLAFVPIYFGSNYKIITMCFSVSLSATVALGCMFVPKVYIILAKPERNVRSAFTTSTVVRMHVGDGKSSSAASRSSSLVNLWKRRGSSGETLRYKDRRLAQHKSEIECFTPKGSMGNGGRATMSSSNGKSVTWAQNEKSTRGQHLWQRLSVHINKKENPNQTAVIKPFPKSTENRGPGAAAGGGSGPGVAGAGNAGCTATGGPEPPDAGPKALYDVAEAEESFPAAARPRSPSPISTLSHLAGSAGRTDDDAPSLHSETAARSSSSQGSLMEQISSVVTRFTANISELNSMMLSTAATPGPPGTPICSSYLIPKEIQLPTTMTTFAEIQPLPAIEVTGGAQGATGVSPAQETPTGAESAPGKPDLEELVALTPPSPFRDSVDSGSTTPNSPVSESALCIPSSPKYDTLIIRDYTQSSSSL
# Outline: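 HEK293 cells stably expressing rat mGlu5 were used in a calcium mobilization assay. Test compound was given at 30 µM, and response amplitude is expressed as percent of the maximal response to 100 µM glutamate. Values are the average of three or more independent determinations.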
# [2] = target: Metabotropic glutamate receptor 5 (Rattus norvegicus, UniProt P31424); assay: Positive allosteric modulation at rat mGluR5 expressed in HEK293 cells by calcium mobilization assay; format: functional, cell-based
# Sequence of Metabotropic glutamate receptor 5 (P31424 whole entry): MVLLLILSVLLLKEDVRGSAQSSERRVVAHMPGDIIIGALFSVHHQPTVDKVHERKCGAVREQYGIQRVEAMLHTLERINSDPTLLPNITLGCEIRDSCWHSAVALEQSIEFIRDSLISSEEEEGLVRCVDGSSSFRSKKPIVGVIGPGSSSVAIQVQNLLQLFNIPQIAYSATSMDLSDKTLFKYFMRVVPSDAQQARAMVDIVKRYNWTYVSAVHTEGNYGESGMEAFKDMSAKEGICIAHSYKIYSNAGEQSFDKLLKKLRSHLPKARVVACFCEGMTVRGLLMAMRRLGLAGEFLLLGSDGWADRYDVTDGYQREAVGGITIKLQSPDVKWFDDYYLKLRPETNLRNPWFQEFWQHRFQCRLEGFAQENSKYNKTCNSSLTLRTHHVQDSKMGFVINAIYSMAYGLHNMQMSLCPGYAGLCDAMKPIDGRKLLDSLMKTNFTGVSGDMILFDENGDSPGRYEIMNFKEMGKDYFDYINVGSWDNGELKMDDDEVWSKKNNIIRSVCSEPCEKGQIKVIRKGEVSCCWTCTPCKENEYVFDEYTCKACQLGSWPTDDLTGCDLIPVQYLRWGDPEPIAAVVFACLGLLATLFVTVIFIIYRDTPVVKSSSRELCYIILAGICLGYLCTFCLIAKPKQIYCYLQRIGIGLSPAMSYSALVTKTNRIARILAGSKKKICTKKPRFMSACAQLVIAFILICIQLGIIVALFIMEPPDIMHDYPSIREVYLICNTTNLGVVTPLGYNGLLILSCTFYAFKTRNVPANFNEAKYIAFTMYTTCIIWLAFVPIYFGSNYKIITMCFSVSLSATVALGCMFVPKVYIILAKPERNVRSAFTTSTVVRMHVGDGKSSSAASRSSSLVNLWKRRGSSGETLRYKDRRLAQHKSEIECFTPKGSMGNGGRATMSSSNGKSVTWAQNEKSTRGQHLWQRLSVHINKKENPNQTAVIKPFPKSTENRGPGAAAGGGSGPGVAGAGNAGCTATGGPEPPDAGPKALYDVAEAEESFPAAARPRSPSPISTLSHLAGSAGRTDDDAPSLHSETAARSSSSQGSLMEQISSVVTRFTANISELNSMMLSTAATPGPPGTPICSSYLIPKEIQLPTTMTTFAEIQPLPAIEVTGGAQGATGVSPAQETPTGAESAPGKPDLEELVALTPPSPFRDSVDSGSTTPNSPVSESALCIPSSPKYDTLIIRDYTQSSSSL
# Outline: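 HEK293 cells stably expressing rat mGlu5 were run in a 'triple add' calcium mobilization assay that detects agonism, PAM and NAM activity together. Response amplitude was expressed as % of the maximal response to 100 µM glutamate. Values are the mean of three or more independent determinations.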
# [3] = target: Metabotropic glutamate receptor 4 (Homo sapiens, UniProt Q14833); assay: Positive allosteric modulation at mGluR4 (unknown origin)
# [4] = target: Metabotropic glutamate receptor 2 (Homo sapiens, UniProt Q14416); assay: Positive allosteric modulation at mGluR2 (unknown origin)
# Sequence of Metabotropic glutamate receptor 2 (Q14416 whole entry): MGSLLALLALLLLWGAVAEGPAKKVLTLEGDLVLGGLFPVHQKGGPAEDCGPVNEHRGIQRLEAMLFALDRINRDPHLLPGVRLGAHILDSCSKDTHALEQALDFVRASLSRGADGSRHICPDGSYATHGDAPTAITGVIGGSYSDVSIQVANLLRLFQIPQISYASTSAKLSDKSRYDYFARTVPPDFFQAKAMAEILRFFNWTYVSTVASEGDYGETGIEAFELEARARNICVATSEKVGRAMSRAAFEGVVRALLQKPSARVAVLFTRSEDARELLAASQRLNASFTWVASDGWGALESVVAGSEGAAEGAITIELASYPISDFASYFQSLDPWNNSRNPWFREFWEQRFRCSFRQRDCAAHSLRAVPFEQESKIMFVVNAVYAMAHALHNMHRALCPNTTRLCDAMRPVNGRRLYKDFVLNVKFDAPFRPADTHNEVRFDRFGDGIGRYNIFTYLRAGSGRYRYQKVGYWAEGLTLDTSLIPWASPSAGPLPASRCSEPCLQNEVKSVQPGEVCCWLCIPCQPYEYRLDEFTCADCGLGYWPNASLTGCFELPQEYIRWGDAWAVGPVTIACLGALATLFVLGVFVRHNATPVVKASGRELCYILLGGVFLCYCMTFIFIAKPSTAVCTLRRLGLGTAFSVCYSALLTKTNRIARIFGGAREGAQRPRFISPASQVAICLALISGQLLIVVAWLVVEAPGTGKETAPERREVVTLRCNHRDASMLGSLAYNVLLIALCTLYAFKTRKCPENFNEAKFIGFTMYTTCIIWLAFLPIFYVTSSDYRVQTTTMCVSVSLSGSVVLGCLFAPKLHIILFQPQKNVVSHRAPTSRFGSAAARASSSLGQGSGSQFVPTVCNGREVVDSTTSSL
# [5] = Plasma protein binding in rat; format: ADME, cell-free
# [6] = Drug metabolism in rat liver microsomes assessed as compound metabolized at 1 uM after 15 mins; format: ADME; conditions: read-out: Drug metabolism
# Outline: (§1)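 Test compound at 1 µM was incubated for 15 min with liver microsomes (human for HLM, rat for RLM). Read-out was % of compound metabolized.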
# [7] = target: Metabotropic glutamate receptor 3 (Homo sapiens, UniProt Q14832); assay: Negative allosteric modulation at mGluR3 (unknown origin)
# Sequence of Metabotropic glutamate receptor 3 (Q14832 whole entry): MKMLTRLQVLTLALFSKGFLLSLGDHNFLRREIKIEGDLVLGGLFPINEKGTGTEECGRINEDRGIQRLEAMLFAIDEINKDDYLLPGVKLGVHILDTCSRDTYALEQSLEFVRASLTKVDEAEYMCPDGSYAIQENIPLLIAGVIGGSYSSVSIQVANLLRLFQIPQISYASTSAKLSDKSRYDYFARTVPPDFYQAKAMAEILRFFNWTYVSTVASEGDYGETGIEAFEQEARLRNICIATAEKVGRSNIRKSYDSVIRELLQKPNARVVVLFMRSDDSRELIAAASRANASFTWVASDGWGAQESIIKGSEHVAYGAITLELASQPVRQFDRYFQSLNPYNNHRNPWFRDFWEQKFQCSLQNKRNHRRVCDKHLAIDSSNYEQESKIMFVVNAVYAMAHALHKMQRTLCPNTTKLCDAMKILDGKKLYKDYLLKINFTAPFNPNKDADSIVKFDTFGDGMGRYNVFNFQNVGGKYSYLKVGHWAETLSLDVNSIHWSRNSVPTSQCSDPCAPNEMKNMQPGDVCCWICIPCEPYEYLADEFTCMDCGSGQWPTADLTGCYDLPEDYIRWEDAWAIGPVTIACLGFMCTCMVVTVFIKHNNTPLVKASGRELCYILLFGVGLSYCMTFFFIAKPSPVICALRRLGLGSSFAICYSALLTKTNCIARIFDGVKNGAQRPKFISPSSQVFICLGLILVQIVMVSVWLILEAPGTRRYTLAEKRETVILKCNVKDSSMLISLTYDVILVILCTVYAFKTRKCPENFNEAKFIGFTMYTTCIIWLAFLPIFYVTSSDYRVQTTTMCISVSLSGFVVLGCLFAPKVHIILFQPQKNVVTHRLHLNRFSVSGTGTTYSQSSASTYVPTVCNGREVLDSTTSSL
# [8] = target: Metabotropic glutamate receptor 6 (Homo sapiens, UniProt O15303); assay: Positive allosteric modulation at mGluR6 (unknown origin)
# [9] = Drug metabolism in human liver microsomes assessed as compound metabolized at 1 uM after 15 mins; format: ADME; conditions: read-out: Drug metabolism; outline: as §1
# [10] = Plasma protein binding in human; format: ADME, cell-free
# [11] = target: Metabotropic glutamate receptor 8 (Homo sapiens, UniProt O00222); assay: Positive allosteric modulation at mGluR8 (unknown origin)
# [12] = target: Metabotropic glutamate receptor 1 (Homo sapiens, UniProt Q13255); assay: Positive allosteric modulation at mGluR1 (unknown origin)
# [13] = target: Metabotropic glutamate receptor 7 (Homo sapiens, UniProt Q14831); assay: Positive allosteric modulation at mGluR7 (unknown origin)
# Sequence of Metabotropic glutamate receptor 7 (Q14831 whole entry): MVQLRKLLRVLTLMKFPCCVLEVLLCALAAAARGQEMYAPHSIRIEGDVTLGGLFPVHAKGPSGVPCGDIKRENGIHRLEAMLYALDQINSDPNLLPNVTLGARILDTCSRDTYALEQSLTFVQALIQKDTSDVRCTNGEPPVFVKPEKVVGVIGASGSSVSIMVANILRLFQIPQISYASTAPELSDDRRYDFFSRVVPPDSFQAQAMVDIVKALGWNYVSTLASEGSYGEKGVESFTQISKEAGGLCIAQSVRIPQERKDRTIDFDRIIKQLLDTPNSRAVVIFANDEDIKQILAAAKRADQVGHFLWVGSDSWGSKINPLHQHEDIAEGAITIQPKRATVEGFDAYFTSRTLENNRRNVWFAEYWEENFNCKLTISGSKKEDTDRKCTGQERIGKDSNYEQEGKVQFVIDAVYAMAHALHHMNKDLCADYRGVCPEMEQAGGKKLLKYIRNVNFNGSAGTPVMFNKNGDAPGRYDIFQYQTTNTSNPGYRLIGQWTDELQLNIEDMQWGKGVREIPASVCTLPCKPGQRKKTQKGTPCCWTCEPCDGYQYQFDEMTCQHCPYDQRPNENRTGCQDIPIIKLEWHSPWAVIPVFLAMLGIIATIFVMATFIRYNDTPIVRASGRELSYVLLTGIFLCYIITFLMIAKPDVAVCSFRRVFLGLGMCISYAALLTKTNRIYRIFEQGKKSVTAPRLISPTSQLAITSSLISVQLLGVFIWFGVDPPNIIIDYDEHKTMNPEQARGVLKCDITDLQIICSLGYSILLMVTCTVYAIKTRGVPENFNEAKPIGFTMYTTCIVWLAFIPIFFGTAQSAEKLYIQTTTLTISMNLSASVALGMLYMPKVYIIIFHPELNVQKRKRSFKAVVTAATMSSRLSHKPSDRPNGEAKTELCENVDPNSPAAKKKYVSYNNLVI
Compound,Emax [1],pEC50 [2],"metabolised at 0.25 h, 1 µM [6]","metabolised at 0.25 h, 1 µM [9]",further results
Cc1cc(N2CCc3nc(COc4ccccc4)cn3C2=O)ncc1F,87%,6.43,–,–,–
O=c1n(-c2ccc(F)cc2)ccc2nc(COc3ccccc3)cn12,83%,6.51,27%,14%,pEC50 [3]: < 5.00; pEC50 [4]: < 5.00; PPB [5]: 93.1%; pIC50 [7]: 6.20; pEC50 [8]: < 5.00; PPB [10]: 96.4%; pEC50 [11]: < 5.00; pEC50 [12]: < 5.00; pEC50 [13]: < 5.00
O=c1[nH]ccc2nc(COc3ccccc3)cn12,19%,< 4.52,–,–,–
CN(C)c1cccc(-n2ccc3nc(COc4ccccc4)cn3c2=O)n1,87%,6.55,90%,66%,–
Cc1ccc(N2CCc3nc(COc4ccccc4)cn3C2=O)nc1,74%,6.31,98%,35%,–
O=c1n(-c2ccc(F)cc2)ccc2nc(COc3cccnc3)cn12,65%,< 5.00,–,–,–
O=c1n(CC2CC2)ccc2nc(COc3ccccc3)cn12,47%,5.95,–,–,–
O=c1n(-c2ccc(F)cc2)ccc2nc(COc3ccccn3)cn12,88%,5.50,–,–,–
O=c1n(-c2cccc(F)c2)ccc2nc(COc3ccccc3)cn12,69%,6.29,71%,47%,–
O=c1n(-c2ccc(F)cc2)ccc2nc(COc3ccc(F)cc3)cn12,85%,6.43,29%,11%,–
Cc1nc(N2CCc3nc(COc4ccccc4)cn3C2=O)ccc1F,91%,6.74,93%,31%,–
O=C1N(c2cccc(F)c2)CCc2nc(COc3ccccc3)cn21,82%,6.66,78%,20%,–
Cc1cccc(OCc2cn3c(n2)CCN(c2ccc(F)cc2)C3=O)c1,47%,6.55,–,–,–
Cc1cc2nc(COc3ccccc3)cn2c(=O)n1-c1ccc(F)cc1,60%,5.68,–,–,–
Cn1ccc2nc(COc3ccccc3)cn2c1=O,67%,< 5.00,–,–,–
Cc1ccnc(-n2ccc3nc(COc4ccccc4)cn3c2=O)c1,64%,5.29,–,–,–
Cc1cccc(OCc2cn3c(=O)n(-c4ccc(F)cc4)ccc3n2)c1,30%,6.46,–,–,–
